Assay results pooled from the literature.
Compare with care: the assays were run in different laboratories.
EGFR G719C: Epidermal growth factor receptor (EGFR, Homo sapiens, UniProt P00533, G719C)
PRPF4B: Serine/threonine-protein kinase PRP4 homolog (PRPF4B, Homo sapiens, UniProt Q13523)

| SMILES | target | effect on | mode | method | tested at | measurement | value |
| --- | --- | --- | --- | --- | --- | --- | --- |
| CCN(CC)CCCC[C@H](NC(=O)[C@H](CC(C)C)NC(=O)[C@H](C)NC(=O)[C@H](Cc1ccccc1)NC(=O)c1ccc(C(C)(C)C)cc1)C(=O)N[C@@H](CO)C(=O)OC | Nucleosome-remodeling factor subunit BPTF (BPTF, Homo sapiens, UniProt Q12830) | thermal stability | – | DSF | 25 µM | ΔTm | 0 °C |
| Cn1cc(-c2cc(F)cc(N3CCn4c(cc5c4CCCC5)C3=O)c2CO)cc(Nc2ccc(N3CCN(C4COC4)CC3)cn2)c1=O | Muscle, skeletal receptor tyrosine-protein kinase (MUSK, Homo sapiens, UniProt O15146) | enzyme activity | inhibitor | – | 0.1 µM | inhibition | 17% |
| Nc1ncc(-c2nc(N3CCOCC3)nc(N3CCOCC3)n2)c(C(F)F)n1 | EGFR G719C | cell-free assay | – | competition with immobilised ligand | 10 µM | remaining binding | 56% |
| C#Cc1n[nH]c2c(-c3cn(C(C)c4ccccn4)c(=O)[nH]c3=O)cc(F)cc12 (centres unmarked) | Proto-oncogene tyrosine-protein kinase ROS (ROS1, Homo sapiens, UniProt P08922) | enzyme activity | inhibitor | – | 1 µM | inhibition | 1.4% |
| Cc1nn(C)cc1-c1nc2c(N3CCN(Cc4ccc(Cl)cc4)CC3)c(Cl)cnc2[nH]1 | EGFR G719C | binding | – | competition with immobilised ligand | 1 µM | remaining binding | 86% |
| COc1ncccc1-c1cnn2ccc(N3CCN(C(=O)OC(C)C)CC3)nc12 | PRPF4B | binding | – | competition with immobilised ligand | 1 µM | remaining binding | 28% |
| CCN1CCN(Cc2ccc(C(=O)Nc3ccc(C)c(Oc4ccc5c(c4)CC(=O)N5)c3)cc2C(F)(F)F)CC1 | PRPF4B | binding | – | competition with immobilised ligand | 1 µM | remaining binding | 100% |
| Cn1cc(-c2cccc(N3CCc4c(sc5c4CC(C)(C)C5)C3=O)c2CO)cc(Nc2ccncn2)c1=O | Serine/threonine-protein kinase mTOR (MTOR, Homo sapiens, UniProt P42345) | enzyme activity | inhibitor | – | 1 µM | inhibition | -4% |
| Nc1ccc(-c2nsc(=O)o2)cc1 | Proteasome Macropain subunit MB1 (PSMB5, Homo sapiens, UniProt P28074) | enzyme activity | inhibitor | – | – | kinact/KI | 8.6 M⁻¹ s⁻¹ |
| O=C(Nc1cccnn1)N1CCN([C@@H]2CCOc3cc(C(F)(F)F)ccc32)CC1 | Neuropeptide Y receptor type 1 (NPY1R, Homo sapiens, UniProt P25929) | cell-free assay | – | – | 20 µM | inhibition | -5% |
| COc1cc(Cl)c(C(=O)N[C@@H](CN[C@H]2CC[C@@H](N)CC2)Cc2ccc(C#N)cc2)cc1-c1ccc(CN[C@H](C)c2ccc(C)cc2)o1 | PRPF4B | enzyme activity | inhibitor | – | 1 µM | remaining activity | 90% |
